Consider eleven molecules from publication PMC6959537 (Bioorganic & medicinal chemistry, 2015).

One series deals with human TRPV1 (Homo sapiens, UniProt Q8NER1). Description: hTRPV1 antagonism, inhibition of activation by capsaicin. Format: cell-based.
Series [1] relates to capsaicin-induced hypothermia. Description: Inhibition of capsaicin-induced hypothermia after oral administration. Further details: species or system mouse. The following applies: in vivo.
The test system of the next series is body temperature. Description: Body temperature study. Format: in vivo, mouse. The following applies: at the given doses, oral.
The test system of series [2] is CCI-induced cold allodynia. Description: CCI-induced cold allodynia. Format: in vivo. The following applies: mouse, Bennett model, oral, 10 mg/kg. Summed up: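 Mice with chronic constriction injury (Bennett model) received test compound orally. Cold allodynia was then scored and expressed as % maximal possible effect. Groups were n = 10, reported as mean ± SEM, and compared with vehicle (p < 0.05).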

Setting [3] is: capsaicin 100 nM, FLIPR, hTRPV1 expressed in CHO cells.

Entries after “also recorded” stand apart in the source; their conditions may differ. Like-named read-outs stand apart in the source and are kept apart here.

Chain of human TRPV1 (Q8NER1 whole entry): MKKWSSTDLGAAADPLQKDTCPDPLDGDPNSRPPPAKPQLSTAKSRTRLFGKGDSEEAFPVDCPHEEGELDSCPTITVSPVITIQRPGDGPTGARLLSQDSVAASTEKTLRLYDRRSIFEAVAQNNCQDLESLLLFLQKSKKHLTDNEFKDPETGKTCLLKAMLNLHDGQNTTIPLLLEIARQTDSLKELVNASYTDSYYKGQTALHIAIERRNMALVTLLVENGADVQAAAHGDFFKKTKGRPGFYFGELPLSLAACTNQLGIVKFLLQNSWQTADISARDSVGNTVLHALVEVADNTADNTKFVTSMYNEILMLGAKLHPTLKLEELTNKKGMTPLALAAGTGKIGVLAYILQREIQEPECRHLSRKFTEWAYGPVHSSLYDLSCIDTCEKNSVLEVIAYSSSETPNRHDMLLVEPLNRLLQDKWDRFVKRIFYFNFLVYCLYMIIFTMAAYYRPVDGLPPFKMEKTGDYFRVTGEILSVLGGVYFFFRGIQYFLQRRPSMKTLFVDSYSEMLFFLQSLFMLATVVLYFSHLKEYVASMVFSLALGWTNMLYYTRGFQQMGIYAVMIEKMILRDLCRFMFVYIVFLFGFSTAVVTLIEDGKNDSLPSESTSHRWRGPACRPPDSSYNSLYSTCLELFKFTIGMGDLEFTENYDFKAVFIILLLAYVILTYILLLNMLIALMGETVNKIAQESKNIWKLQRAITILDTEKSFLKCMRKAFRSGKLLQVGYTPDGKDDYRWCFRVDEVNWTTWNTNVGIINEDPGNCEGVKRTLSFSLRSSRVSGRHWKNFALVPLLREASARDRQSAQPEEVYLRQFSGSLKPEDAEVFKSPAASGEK

What is called Ki is a dissociation constant, usually derived from enzyme kinetics or from competition with a known ligand. As for “2-(2-Fluoro-4-(methylsulfonamido)phenyl)-N-(2-(4-(4-fluorobenzyl)piperidin-1-yl)-4-(trifluoromethyl)benzyl)propanamide [Compound 20]”, the Ki on human TRPV1 (read-out: Ki (CAP), capsaicin 100 nM, FLIPR, hTRPV1 expressed in CHO cells) worked out at 0.4 nM.
“2-(3-Fluoro-4-(methylsulfonamido)phenyl)-N-(2-cyclopentylthio-4-(trifluoromethyl)-benzyl)propanamide [Compound 49]”: the “hTRPV1 antagonism in words” value at human TRPV1 (setting [3]) is “moderate antagonism”.
Turning to `CC(C(=O)NCc1ccc(C(F)(F)F)cc1N1CCOCC1)c1ccc(NS(C)(=O)=O)c(F)c1` (centres unmarked) [Compound 27, 2-(3-Fluoro-4-methanesulfonylamino-phenyl)-N-(2-morpholin-4-yl-4-trifluoromethyl-benzyl)-propionamide], at human TRPV1 (capsaicin antagonism, versus compound 10), the “fold less potent than the corresponding piperidine surrogate (10)” value is on record as “ca. 4 fold”.
`CCCCCCOc1cc(C(F)(F)F)ccc1CNC(=O)C(C)c1ccc(NS(C)(=O)=O)c(F)c1` (centres unmarked) [Compound 31, 2-(3-Fluoro-4-(methylsulfonamido)phenyl)-N-(2-(hexyloxy)-4(trifluoromethyl)benzyl)propanamide] had a Ki at human TRPV1 of 0.7 to 0.8 nM.
For the molecule `CC(C(=O)NCc1ccc(C(F)(F)F)cc1SCCCO)c1ccc(NS(C)(=O)=O)c(F)c1` (centres unmarked) [Compound 42, 2-(3-Fluoro-4-(methylsulfonamido)phenyl)-N-(2-((3-hydroxypropyl)thio)-4-(trifluoro-methyl)benzyl)propanamide], the “hTRPV1 antagonism in words” value on human TRPV1 (setting [3]) is recorded as “loss of activity”.
`CC(C(=O)NCc1ccc(C(F)(F)F)cc1SC1CCCC1)c1ccc(NS(C)(=O)=O)c(F)c1` (centres unmarked) [Compound 43, 2-(3-Fluoro-4-(methylsulfonamido)phenyl)-N-(2-cyclopentylthio-4-(trifluoromethyl)-benzyl)propanamide]: the “Effect on capsaicin-induced hypothermia in words” value in series [1] was “blocked capsaicin-induced hypothermia”. Further, the “Hyperthermia / body temperature effect of compound alone” value with body temperature is given as “without hyperthermia; also recorded: did not show any hyperthermia; also recorded: thermoneutral”.
As for `C[C@H](C(=O)NCc1ccc(C(F)(F)F)cc1SC1CCCCC1)c1ccc(NS(C)(=O)=O)c(F)c1` [Compound 44S], the “Effect on capsaicin-induced hypothermia in words” value in series [1] is “blocked capsaicin-induced hypothermia”. In series [2], the “max antiallodynic efficacy in cold allodynia, MPE” value is 57 % MPE. For the same molecule, the “Hyperthermia / body temperature effect of compound alone” value with body temperature is “without hyperthermia; also recorded: did not show any hyperthermia; also recorded: thermoneutral”.
Regarding `CC(C(=O)NCc1ccc(C(F)(F)F)cc1F)c1ccc(NS(C)(=O)=O)c(F)c1` (centres unmarked) [Compound 50, 2-(3-Fluoro-4-methanesulfonylamino-phenyl)-N-(2-fluoro-4-trlfluoromethyl-benzyl)-propioamide], the “hTRPV1 antagonism in words” value on human TRPV1 (setting [3]) is “weak antagonists”.
As to `CC(C(=O)NCc1ccc(C(F)(F)F)cc1Cl)c1ccc(NS(C)(=O)=O)c(F)c1` (centres unmarked) [Compound 51, 2-(3-Fluoro-4-methanesulfonylamino-phenyl)-N-(2-chloro-4-trifluoromethyl-benzyl)-propionamide], at human TRPV1 (setting [3]), the “hTRPV1 antagonism in words” value is “good antagonism”.
Take `CC(C(=O)NCc1ccc(C(F)(F)F)cc1[N+](=O)[O-])c1ccc(NS(C)(=O)=O)c(F)c1` (centres unmarked) [Compound 52, 2-(3-Fluoro-4-methanesulfonylamino-phenyl)-N-(2-nitro-4-trifluoromethyl-benzyl)-propionamide]: the “hTRPV1 antagonism in words” value at human TRPV1 (setting [3]) is reported as “weak antagonists”.
On to `CC(C(=O)NCc1ccc(C(F)(F)F)cc1-c1cccnc1)c1ccc(NS(C)(=O)=O)c(F)c1` (centres unmarked) [Compound 62, 2-(3-Fluoro-4-methanesulfonylamino-phenyl)-N-(2-pyridin-3-yl-4-trifluoromethylbe-nzyl)-propionamide], for which, at human TRPV1 (setting [3]), the “hTRPV1 antagonism in words” value is “weak antagonist”.
